As a reminder, the Ki is the equilibrium dissociation constant of an inhibitor or competing ligand from its target. The term solubility denotes the dissolved amount per volume that the medium holds. For orientation: efflux ratio means the permeability from basolateral to apical divided by that in the opposite direction, in the common usage. By IC50 is commonly meant the concentration at which inhibition is half-maximal.

A short description of data set [1]: Selectivity ratio of Ki for N-terminal GST-tagged human recombinant PDE11A4 (1 to 943 residues) expressed in baculovirus-infected Sf9 cells to Ki for human PDE10A2 transfected in human AD293 cells cytosolic fraction.
A short description of data set [2]: Selectivity ratio of Ki for N-terminal GST-tagged human recombinant PDE5A1 (1 to 875 residues) expressed in baculovirus-infected Sf9 cells to Ki for human PDE10A2 transfected in human AD293 cells cytosolic fraction.
Data set [3] can be described thus: Selectivity ratio of Ki for N-terminal GST-tagged human recombinant PDE4A1A (1 to 647 residues) expressed in baculovirus-infected Sf9 cells to Ki for human PDE10A2 transfected in human AD293 cells cytosolic fraction.
Data set [4] in a line: Selectivity ratio of Ki for N-terminal GST-tagged human recombinant PDE1A expressed in baculovirus-infected Sf9 cells to Ki for human PDE10A2 transfected in human AD293 cells cytosolic fraction.
A short description of data set [5]: Selectivity ratio of Ki for N-terminal His-GST-tagged human recombinant PDE3A(669 to 1141 residues) expressed in baculovirus-infected Sf9 cells to Ki for human PDE10A2 transfected in human AD293 cells cytosolic fraction.
Data set [6] in a line: Selectivity ratio of Ki for N-terminal GST-tagged full length human recombinant PDE9A2 expressed in baculovirus-infected Sf9 cells to Ki for human PDE10A2 transfected in human AD293 cells cytosolic fraction.
Data set [7] is described as follows: Selectivity ratio of Ki for N-terminal GST-tagged and C-terminal His-tagged human recombinant PDE7A (122 to 456 residues) expressed in baculovirus-infected Sf9 cells to Ki for human PDE10A2 transfected in human AD293 cells cytosolic fraction.
Data set [8] can be described thus: Selectivity ratio of Ki for Rhesus monkey PDE2A3 transfected in AD293 cells cytosolic fraction to Ki for human PDE10A2 transfected in human AD293 cells cytosolic fraction. In kind it is cell-based.
A short description of data set [9]: Unbound plasma clearance in rat. Type of data set: ADME. As to conditions: in vivo. The essentials:
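Rat unbound clearance (CLu) was calculated by dividing the measured rat plasma clearance by the rat plasma free fraction.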

A short description of data set [10]: Selectivity ratio of Ki for N-terminal GST-tagged full length human recombinant PDE8A1 expressed in baculovirus-infected Sf9 cells to Ki for human PDE10A2 transfected in human AD293 cells cytosolic fraction.
Data set [11] addresses cAMP and cAMP-inhibited cGMP 3',5'-cyclic phosphodiesterase 10A (Homo sapiens, UniProt Q9Y233). Description: Inhibition of human PDE10A2 transfected in human AD293 cells cytosolic fraction using cAMP as substrate by fluorescence polarization assay. In kind it is subcellular, Cytosol.
Data set [12] in a line: Aqueous solubility of the compound at pH 7. As to conditions: buffer. In kind it is physicochemical.
The target of data set [13] is P-gp (ABCB1) (Rattus norvegicus, UniProt P43245). The experiment in a line: (§1) Substrate activity at rat P-gp assessed as efflux ratio. Type of data set: ADME.
In data set [14] the target is ATP-dependent translocase ABCB1 (Rattus norvegicus, UniProt P43245). The data set is described as §1. In kind it is ADME.
Data set [15] deals with Rattus norvegicus. The experiment in a line: Cognitive-enhancing activity in rat assessed as improvement in novel object recognition at 0.56 mg/kg, po measured after 1 hr by novel object recognition test. Type of data set: functional, organism-based. The essentials: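 Novel object recognition in rats: oral dosing, then discrimination of a novel object from one seen 48 h earlier. Doses 0.08–0.25 mg/kg; donepezil 0.56 mg/kg as positive control. Groups compared with vehicle (p < 0.05). Plasma for exposure taken 1 h post dose, n = 4/group.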

Data set [16] concerns the target Voltage-gated inwardly rectifying potassium channel KCNH2 (Homo sapiens, UniProt Q12809). The experiment in a line: Displacement of MK499 from hERG. In kind it is toxicity.

Converted amounts (≈) assume the structure as drawn. The source made the active and inactive calls. The calls are words filed in the database; no cut-off is given here. Where only a bound is given, the exact number is not on record here.

P-gp (ABCB1), sequence (P43245 whole entry): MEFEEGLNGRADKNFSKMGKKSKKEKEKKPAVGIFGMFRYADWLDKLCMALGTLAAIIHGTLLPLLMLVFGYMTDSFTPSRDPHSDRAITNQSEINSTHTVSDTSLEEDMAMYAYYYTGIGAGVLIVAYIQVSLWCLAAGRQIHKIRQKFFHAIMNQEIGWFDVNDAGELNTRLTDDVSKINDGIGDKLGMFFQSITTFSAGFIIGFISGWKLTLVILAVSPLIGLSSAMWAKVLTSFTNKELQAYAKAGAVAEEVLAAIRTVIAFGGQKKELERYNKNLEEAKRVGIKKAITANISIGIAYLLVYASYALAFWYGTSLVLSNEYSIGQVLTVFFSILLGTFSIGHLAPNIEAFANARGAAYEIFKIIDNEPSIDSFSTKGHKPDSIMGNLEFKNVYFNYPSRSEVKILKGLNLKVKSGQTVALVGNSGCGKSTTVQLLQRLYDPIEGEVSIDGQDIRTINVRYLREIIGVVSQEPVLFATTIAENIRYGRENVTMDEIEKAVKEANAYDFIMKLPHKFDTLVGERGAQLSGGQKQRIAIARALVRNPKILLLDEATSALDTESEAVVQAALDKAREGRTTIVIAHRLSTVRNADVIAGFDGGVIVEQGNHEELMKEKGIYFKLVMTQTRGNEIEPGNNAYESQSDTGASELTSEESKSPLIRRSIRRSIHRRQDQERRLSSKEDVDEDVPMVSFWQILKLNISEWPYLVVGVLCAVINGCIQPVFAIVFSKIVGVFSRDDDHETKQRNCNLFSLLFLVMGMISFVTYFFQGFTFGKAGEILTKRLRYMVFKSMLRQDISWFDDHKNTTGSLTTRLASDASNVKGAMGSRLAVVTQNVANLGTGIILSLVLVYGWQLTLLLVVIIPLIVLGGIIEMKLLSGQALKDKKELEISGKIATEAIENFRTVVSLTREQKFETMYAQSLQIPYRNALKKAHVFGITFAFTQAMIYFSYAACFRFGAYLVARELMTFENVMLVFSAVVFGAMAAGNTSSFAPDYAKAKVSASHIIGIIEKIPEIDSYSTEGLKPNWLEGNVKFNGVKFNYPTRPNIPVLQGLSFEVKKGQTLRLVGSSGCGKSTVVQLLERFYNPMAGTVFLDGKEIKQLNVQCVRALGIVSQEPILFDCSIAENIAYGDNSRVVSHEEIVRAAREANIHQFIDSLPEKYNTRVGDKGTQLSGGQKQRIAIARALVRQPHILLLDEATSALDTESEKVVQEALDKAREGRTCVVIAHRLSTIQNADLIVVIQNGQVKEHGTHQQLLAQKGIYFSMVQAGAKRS
cAMP and cAMP-inhibited cGMP 3',5'-cyclic phosphodiesterase 10A, sequence (Q9Y233 whole entry): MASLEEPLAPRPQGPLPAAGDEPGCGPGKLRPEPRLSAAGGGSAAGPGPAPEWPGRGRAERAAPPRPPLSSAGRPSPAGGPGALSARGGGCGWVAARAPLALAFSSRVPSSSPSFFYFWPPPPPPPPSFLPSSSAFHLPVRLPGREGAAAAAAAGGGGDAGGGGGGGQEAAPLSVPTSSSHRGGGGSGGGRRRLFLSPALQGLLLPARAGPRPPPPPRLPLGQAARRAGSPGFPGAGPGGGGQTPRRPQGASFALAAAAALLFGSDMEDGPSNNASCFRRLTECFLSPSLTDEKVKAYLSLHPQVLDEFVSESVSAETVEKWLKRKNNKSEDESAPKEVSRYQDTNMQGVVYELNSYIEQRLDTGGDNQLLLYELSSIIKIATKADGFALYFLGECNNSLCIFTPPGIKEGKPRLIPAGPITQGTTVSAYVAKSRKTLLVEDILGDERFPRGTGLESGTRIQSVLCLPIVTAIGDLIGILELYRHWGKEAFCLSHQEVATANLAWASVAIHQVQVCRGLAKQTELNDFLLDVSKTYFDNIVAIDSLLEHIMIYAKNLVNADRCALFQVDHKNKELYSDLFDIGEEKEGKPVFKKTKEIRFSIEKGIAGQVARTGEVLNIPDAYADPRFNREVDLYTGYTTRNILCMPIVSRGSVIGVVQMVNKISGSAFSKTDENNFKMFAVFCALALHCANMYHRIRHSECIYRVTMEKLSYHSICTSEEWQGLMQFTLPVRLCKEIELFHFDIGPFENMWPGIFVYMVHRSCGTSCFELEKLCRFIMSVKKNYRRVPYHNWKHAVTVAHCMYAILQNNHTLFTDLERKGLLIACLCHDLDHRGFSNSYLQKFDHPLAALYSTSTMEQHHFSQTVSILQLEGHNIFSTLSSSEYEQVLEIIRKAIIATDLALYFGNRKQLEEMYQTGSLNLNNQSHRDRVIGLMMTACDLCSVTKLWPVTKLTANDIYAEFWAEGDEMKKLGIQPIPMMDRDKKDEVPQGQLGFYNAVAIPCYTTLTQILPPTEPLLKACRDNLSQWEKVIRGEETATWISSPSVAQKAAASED
ATP-dependent translocase ABCB1, sequence (P43245 whole entry): as the sequence (P43245 whole entry) above
Voltage-gated inwardly rectifying potassium channel KCNH2, sequence (Q12809 whole entry): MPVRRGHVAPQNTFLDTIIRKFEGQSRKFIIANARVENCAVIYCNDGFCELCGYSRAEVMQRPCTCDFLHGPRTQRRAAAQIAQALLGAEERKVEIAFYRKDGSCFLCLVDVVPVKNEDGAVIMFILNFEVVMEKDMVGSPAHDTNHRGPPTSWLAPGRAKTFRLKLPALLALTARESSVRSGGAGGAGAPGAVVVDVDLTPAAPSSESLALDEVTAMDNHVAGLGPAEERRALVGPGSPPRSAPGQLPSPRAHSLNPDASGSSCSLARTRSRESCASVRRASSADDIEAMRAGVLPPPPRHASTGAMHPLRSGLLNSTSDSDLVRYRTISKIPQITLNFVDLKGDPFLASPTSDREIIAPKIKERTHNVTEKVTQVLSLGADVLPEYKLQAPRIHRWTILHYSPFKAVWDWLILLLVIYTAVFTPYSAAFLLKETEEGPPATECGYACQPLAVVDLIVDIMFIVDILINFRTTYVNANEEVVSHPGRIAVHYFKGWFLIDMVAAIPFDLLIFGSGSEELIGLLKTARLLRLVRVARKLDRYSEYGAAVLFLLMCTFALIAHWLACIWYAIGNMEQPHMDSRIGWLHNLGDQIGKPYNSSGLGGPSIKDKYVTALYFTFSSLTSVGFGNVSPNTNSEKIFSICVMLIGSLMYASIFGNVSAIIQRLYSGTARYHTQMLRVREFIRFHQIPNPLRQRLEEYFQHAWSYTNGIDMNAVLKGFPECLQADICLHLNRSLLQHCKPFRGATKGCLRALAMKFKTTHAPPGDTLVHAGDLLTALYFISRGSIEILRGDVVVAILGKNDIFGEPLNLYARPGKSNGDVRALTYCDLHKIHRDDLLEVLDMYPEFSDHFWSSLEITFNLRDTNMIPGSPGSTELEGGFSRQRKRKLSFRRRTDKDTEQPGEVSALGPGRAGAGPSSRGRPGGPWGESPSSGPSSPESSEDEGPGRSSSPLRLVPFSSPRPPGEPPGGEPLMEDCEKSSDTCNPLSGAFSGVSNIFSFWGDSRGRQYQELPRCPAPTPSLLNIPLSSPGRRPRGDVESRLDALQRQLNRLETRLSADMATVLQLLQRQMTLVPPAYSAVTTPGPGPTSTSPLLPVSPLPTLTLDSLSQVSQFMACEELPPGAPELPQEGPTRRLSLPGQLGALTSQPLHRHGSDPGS

On to `Cc1nc(C)c(CNc2nc(OCCCc3ccc4ccccc4n3)nc(Cl)c2C)s1`, for which the Ratio Ki in data set [1], in data set [2], in [3], in [4], in data set [5] and in [6] was over 5000 in each case. The Ratio Ki in [7], in [8] and in data set [10] was over 5000 in each case. Moreover, in data set [9], the CL free was 720 L/h/kg.
`Cc1ccc([C@H]2C[C@@H]2COc2cc(NCc3cnn(C)c3)nc(C)n2)nc1`: the Ratio Ki in data set [1], in data set [2], in data set [3], in data set [4], in data set [5] and in data set [6] was over 425000 in each case. Further, the Ratio Ki in data set [7], in data set [8] and in data set [10] was over 425000 in each case. Further, the affinity in [11] corresponds to a Ki of 0.061 nM. Also, the CL free in data set [9] worked out at 284.4 L/h/kg.
With `Cn1cc(CNc2cc(OC[C@H]3C[C@@H]3c3ccccn3)nc3ccccc23)cn1`, the Ratio Ki in data set [1], in [2], in data set [3], in data set [4], in data set [5] and in [6] was over 5000 throughout. For the same molecule, the Ratio Ki in data set [7], in data set [8] and in data set [10] was over 5000 in each case. Moreover, the Ki in data set [11] came to 0.49 nM. In data set [12], this molecule had a solubility of 19 µM (≈ 7.32 µg/mL). Also, in data set [13], the efflux ratio worked out at 0.5.
Turning to `Cn1cc(CNc2cc(OC[C@H]3C[C@@H]3c3ccccn3)nc3ccnn23)cn1`, the Ratio Ki in data set [1], in data set [2], in data set [3], in data set [4], in [5] and in data set [6] was over 5800 each time. The Ratio Ki in [7], in data set [8] and in [10] was over 5800 in each case. Besides, the efflux ratio in data set [13] was 0.7.
Regarding `Cc1nc(NCc2cnn(C)c2)cc(OC[C@H]2C[C@@H]2c2ccccn2)n1`, the Ratio Ki in data set [1], in data set [2], in data set [3], in data set [4], in [5] and in data set [6] was over 67000 in each case. Besides, the Ratio Ki in data set [7], in data set [8] and in data set [10] was over 67000 in each case. For the same molecule, the Ki in data set [11] turned out to be 0.6 nM.
On to `COc1ccc([C@H]2C[C@@H]2COc2cc(NCc3cnn(C)c3)nc(C)n2)nc1`, for which the Ratio Ki in [1], in [2], in [3], in [4], in data set [5] and in data set [6] was over 490000 throughout. Besides, the Ratio Ki in data set [7], in data set [8] and in data set [10] was over 490000 throughout. In addition, the Ki in data set [11] turned out to be 0.054 nM. For the same molecule, the CL free in data set [9] amounted to 424.8 L/h/kg.
For the molecule `Cn1cc(CNc2cc(OC[C@H]3C[C@@H]3c3ccccn3)nc3cccnc23)cn1`, the Ratio Ki in [1], in [2], in data set [3], in data set [4], in data set [5] and in data set [6] was over 2000 each time. The Ratio Ki in data set [7], in data set [8] and in [10] was over 2000 throughout. The molecule also yielded an inhibition constant Ki in [11] of 0.87 nM. The molecule also gave a solubility in [12] of 81 µM (≈ 31.3 µg/mL). For the same molecule, the efflux ratio in data set [13] was determined as 0.7.
Turning to `COc1ccc([C@H]2C[C@@H]2COc2cc(NCc3nnc(C)s3)nc(C)n2)nc1`, the Ratio Ki in data set [1], in [2], in [3], in data set [4], in [5] and in data set [6] was over 225000 in each case. The Ratio Ki in data set [7], in data set [8] and in data set [10] was over 225000 throughout. Also, the affinity in data set [11] corresponds to a Ki of 0.038 nM. This molecule also displayed a CL free in data set [9] of 31.8 L/h/kg.
For the molecule `Cn1cc(CNc2cc(OC[C@H]3C[C@@H]3c3ccccn3)nc3cnccc23)cn1`, the Ratio Ki in data set [1], in [2], in [3], in [4], in data set [5] and in data set [6] was over 7000 in each case. Further, the Ratio Ki in data set [7], in data set [8] and in [10] was over 7000 each time. Also, in data set [11], the affinity corresponds to a Ki of 0.13 nM. For the same molecule, the solubility in data set [12] came to 149 µM (≈ 57.6 µg/mL). The Ratio in data set [14] amounted to 6.3.
As for `Cc1c(NCc2cnn(C)c2)cc(OC[C@H]2C[C@@H]2c2ccccn2)nc1Cl`, the Ratio Ki in [1], in [2], in [3], in [4], in data set [5] and in data set [6] was over 30000 throughout. In addition, the Ratio Ki in [7], in data set [8] and in [10] was over 30000 throughout. The molecule further showed an inhibitory constant (Ki) in data set [11] of 0.047 nM. In data set [12], the solubility stood at 86 µM (≈ 33 µg/mL). In addition, in [13], the efflux ratio came out at 0.6.
`COc1cc2c(cc1OC)C(=O)C(CC1CCN(Cc3ccccc3)CC1)C2` (centres undefined): the result in data set [15] was Active.
In the case of `Cc1nnc(CNc2cc(OC[C@H]3C[C@@H]3c3ccccn3)nc3cccnc23)s1`, the Ratio Ki in [1], in data set [2], in data set [3], in data set [4], in data set [5] and in data set [6] was over 3600 each time. Moreover, the Ratio Ki in data set [7], in [8] and in [10] was over 3600 in each case. Also, in data set [11], the Ki was found to be 0.11 nM. The molecule also yielded a 50% inhibitory concentration (IC50) in data set [16] of 25000 nM.
For `Cc1nc(NCc2nnc(C)s2)cc(OC[C@H]2C[C@@H]2c2ccccn2)n1`, the Ratio Ki in data set [1], in data set [2], in data set [3], in [4], in data set [5] and in data set [6] was over 45000 in each case. In addition, the Ratio Ki in data set [7], in [8] and in data set [10] was over 45000 each time. Further, the Ki in [11] amounted to 0.33 nM. In data set [9], this molecule had a CL free of 11.1 L/h/kg.
In the case of `Cn1cc(CNc2cc(OC[C@H]3C[C@@H]3c3ccccn3)nc3ncccc23)cn1`, in data set [11], the affinity, expressed as Ki, was 8.6 nM.
`Cc1c(Cl)cc(OC[C@H]2C[C@@H]2c2ccccn2)nc1NCc1cnn(C)c1` yielded a Ki in data set [11] of 3.2 nM.
Turning to `Cc1c(Cl)nc(OC[C@H]2C[C@@H]2c2ccccn2)nc1NCc1cnn(C)c1`, the Ratio Ki in data set [1], in data set [2], in [3], in [4], in data set [5] and in data set [6] was over 2500 in each case. For the same molecule, the Ratio Ki in data set [7], in data set [8] and in data set [10] was over 2500 throughout. For the same molecule, the efflux ratio in data set [13] was determined as 2. In data set [9], this molecule registered a CL free of 174 L/h/kg.
For `Cn1cc(CNc2cc(OC[C@H]3C[C@@H]3c3ccccn3)nc3ccncc23)cn1`, the Ratio Ki in data set [1], in data set [2], in [3], in data set [4], in data set [5] and in data set [6] was over 20000 each time. For the same molecule, the Ratio Ki in [7], in [8] and in data set [10] was over 20000 throughout. Also, the Ki in data set [11] was 0.12 nM. The solubility in data set [12] stood at 22 µM (≈ 8.5 µg/mL). Moreover, the Ratio in data set [14] was found to be 24.

(Values after ChEMBL document CHEMBL5316310, “Discovery of MK-8189, a Highly Potent and Selective PDE10A Inhibitor for the Treatment of Schizophrenia” (J Med Chem, 2023).)
